Assay results taken from ChEMBL document CHEMBL1124273, “Synthesis and antiviral activity of certain 4-substituted and 2,4-disubstituted 7-[(2-hydroxyethoxy)methyl]pyrrolo[2,3-d]pyrimidines” (J Med Chem, 1988).

Key:
[1] = test system: Human alphaherpesvirus 1; experiment: Antiviral activity against Herpes simplex virus type 1 determined by plaque reduction assay; format: functional, organism-based
[2] = test system: HFF; experiment: The compound was tested for cytotoxicity against human foreskin fibroblast cell; format: functional, cell-based
Outline: (§1)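 Visual cytotoxicity was scored on uninfected cells in the plaque-reduction plates: BSC-1 (HSV-1 assay) or HFF (HCMV assay), both grown in MEM(E) with 10% FBS. Cells were examined at 35- and 60-fold magnification and scored 0 to 4+ on the day of staining for plaque counting. The highest concentration tested was 100 μM.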

[3] = test system: Cytomegalovirus; experiment: Inhibitory activity against human cytomegalovirus determined by plaque reduction assay; format: functional, organism-based; conditions: Human betaherpesvirus 5
[4] = The compound was tested for cytotoxicity against BSC1 cell; format: functional, cell-based; conditions: Cercopithecidae, BSC-1; outline: as §1
[5] = Average percent inhibition of DNA, RNA, and protein synthesis determined in KB cells; format: functional, cell-based; conditions: Homo sapiens
Outline: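 KB cells (human oral epidermoid carcinoma) grown in MEM(H) with 5% FBS. Cytotoxicity was measured as inhibition of radioactive precursor incorporation into DNA, RNA and protein. An I50 for each was obtained by linear regression against log concentration, and the three I50 values were averaged. The highest concentration tested was 100 μM.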

[6] = The compound was tested for cytotoxicity against BSC-1 cells; format: functional, cell-based; conditions: Cercopithecidae; outline: as §1

| IC50 [1] | IC50 [3] | IC50 [5] | Compound | IC50 [2] | IC50 [4] | IC50 [6] |
| --- | --- | --- | --- | --- | --- | --- |
| > 100 µM | > 100 µM | – | COc1nc(N)c2ccn(COCCO)c2n1 | > 100 µM | > 100 µM | – |
| > 100 µM | > 100 µM | – | CSc1nc(N)c2ccn(COCCO)c2n1 | > 100 µM | > 100 µM | – |
| > 100 µM | > 100 µM | > 100 µM | Nc1ncnc2c1ccn2COCCO | > 100 µM | > 100 µM | – |
| > 100 µM | > 100 µM | – | CS(=O)(=O)c1nc(N)c2ccn(COCCO)c2n1 | > 100 µM | > 100 µM | – |
| > 100 µM | > 100 µM | – | Nc1nc(Cl)nc2c1ccn2COCCO | > 100 µM | > 100 µM | – |
| > 100 µM | > 100 µM | – | Nc1nc(N)c2ccn(COCCO)c2n1 | > 100 µM | > 100 µM | – |
| > 100 µM | > 100 µM | 33 µM | CSc1nc(Cl)c2ccn(COCCOC(C)=O)c2n1 | 100 µM | – | > 100 µM |
| > 100 µM | > 100 µM | – | CSc1nc(Cl)c2ccn(COCCO)c2n1 | 30 µM | > 100 µM | – |
| > 100 µM | > 100 µM | 112 µM | CC(=O)Nc1nc(Cl)c2ccn(COCCO)c2n1 | > 100 µM | > 100 µM | – |
| > 100 µM | 40 µM | – | CC(=O)OCCOCn1ccc2c(Cl)nc(Cl)nc21 | 100 µM | > 100 µM | – |
| > 100 µM | > 100 µM | – | Nc1nc(O)nc2c1ccn2COCCO | > 100 µM | > 100 µM | – |
| > 100 µM | 37 µM | – | OCCOCn1ccc2c(Cl)nc(Cl)nc21 | 100 µM | > 100 µM | – |
| – | 63 µM | > 100 µM | Nc1nc2c(ncn2COCCO)c(=O)[nH]1 [ACYCLOVIR] | > 100 µM | > 100 µM | – |

| Compound | IC50 [1] | IC50 [3] | IC50 [5] | IC50 [2] | IC50 [4] | IC50 [6] |
| --- | --- | --- | --- | --- | --- | --- |
| Nc1nc2c(ncn2COC(CO)CO)c(=O)[nH]1 [GANCICLOVIR] | – | 8.8 µM | 1000 µM | > 100 µM | > 100 µM | – |
